Assay results from article PMC8897028 (Acta Pharmaceutica Sinica. B, 2021).
Changes are numbered by the printed parent chain.

Assays:
Assay type in all cases: cell-based
mTRPV3 T665A = target: T1, mTRPV3 T665A (Mus musculus, UniProt Q8K424, T665A); assay: whole-cell patch-clamp of mTRPV3 T665A mutant in HEK293 cells; conditions: compound 50 μmol/L; 2-APB; compared with WT mTRPV3
T1 sequence (Q8K424 1-791 T665A): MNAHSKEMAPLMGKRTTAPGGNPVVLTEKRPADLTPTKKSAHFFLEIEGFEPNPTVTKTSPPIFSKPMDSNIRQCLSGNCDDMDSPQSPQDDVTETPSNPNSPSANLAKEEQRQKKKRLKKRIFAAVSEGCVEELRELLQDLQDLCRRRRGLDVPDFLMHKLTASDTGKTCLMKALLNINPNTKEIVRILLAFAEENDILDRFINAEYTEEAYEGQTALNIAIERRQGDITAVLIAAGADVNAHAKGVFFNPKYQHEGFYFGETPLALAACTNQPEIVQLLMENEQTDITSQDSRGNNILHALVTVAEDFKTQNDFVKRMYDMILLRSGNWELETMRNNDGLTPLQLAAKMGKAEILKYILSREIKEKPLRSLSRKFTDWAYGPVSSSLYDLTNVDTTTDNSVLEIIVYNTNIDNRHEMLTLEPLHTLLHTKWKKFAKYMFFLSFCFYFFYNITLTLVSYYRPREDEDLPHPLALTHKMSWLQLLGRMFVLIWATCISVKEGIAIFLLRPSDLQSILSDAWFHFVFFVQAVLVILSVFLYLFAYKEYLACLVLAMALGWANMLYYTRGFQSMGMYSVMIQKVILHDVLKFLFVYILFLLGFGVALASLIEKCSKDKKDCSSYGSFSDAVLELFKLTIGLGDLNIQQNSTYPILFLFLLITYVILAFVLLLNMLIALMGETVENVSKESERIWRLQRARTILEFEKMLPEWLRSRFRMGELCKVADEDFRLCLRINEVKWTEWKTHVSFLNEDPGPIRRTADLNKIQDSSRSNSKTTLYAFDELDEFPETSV
Method in brief: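 Mouse Trpv3 point mutants were made by site-directed mutagenesis, sequence-verified, and transiently expressed in HEK293 cells alongside wild-type mTRPV3. Whole-cell ramp recordings (−100 to +100 mV, 500 ms, holding 0 mV) were made at 22–24 °C. Currents were activated by 2-APB, and inhibition by 50 μmol/L test compound in the presence of 2-APB was compared with wild type; n = 3–8.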

mTRPV3 H426A = target: T2, mTRPV3 H426A (Mus musculus, UniProt Q8K424, H426A); assay: whole-cell patch-clamp of mTRPV3 H426A mutant in HEK293 cells; conditions: compound 100 µmol/L; carvacrol 300 μmol/L
T2 sequence (Q8K424 1-791 H426A): T1 sequence (Q8K424 1-791 T665A) with H426A, A665T
Method in brief: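 The sequence-confirmed site-directed mTRPV3 mutant was transiently expressed in HEK293 cells, and EGFP-positive cells were recorded whole-cell 18 h post-transfection. Cells were held at 0 mV with 500-ms ramps from −100 to +100 mV every 2 s, at 22–24 °C. Compounds were diluted in perfusion solution.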

hTRPV3 = target: T3, hTRPV3 (Homo sapiens, UniProt Q8NET8); assay: whole-cell patch-clamp of hTRPV3 currents expressed in HEK293 cells; conditions: for inhibition of hTRPV3 channel current activated by 2-APB: compound 50 μmol/L, agonist 2-APB 50 μmol/L, n = 5; for Hill coefficient: inhibition of hTRPV3 currents evoked by 2-APB 50 μmol/L
T3 sequence (Q8NET8 1-790): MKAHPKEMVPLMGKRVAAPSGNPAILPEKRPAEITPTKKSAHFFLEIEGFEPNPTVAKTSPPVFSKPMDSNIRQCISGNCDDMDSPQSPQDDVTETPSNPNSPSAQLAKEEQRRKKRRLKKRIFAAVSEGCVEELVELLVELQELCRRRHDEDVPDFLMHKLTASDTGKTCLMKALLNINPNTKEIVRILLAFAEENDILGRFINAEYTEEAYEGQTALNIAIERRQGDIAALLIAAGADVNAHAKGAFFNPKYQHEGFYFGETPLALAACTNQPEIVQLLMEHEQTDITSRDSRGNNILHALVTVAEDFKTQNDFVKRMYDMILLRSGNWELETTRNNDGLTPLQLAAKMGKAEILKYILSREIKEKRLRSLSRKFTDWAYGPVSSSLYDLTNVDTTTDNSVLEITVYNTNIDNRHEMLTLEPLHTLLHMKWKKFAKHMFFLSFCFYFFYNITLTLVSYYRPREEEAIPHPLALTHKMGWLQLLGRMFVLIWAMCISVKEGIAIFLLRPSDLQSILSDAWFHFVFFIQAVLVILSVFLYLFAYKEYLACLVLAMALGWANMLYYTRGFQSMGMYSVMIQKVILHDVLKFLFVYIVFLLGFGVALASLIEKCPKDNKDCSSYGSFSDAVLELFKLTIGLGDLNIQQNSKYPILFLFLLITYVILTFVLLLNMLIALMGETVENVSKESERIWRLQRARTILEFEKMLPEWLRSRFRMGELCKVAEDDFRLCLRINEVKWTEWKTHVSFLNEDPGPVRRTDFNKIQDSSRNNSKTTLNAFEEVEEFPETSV
Method in brief: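 Whole-cell currents were recorded from hTRPV3-transfected HEK293 cells (EGFP-identified, 18 h post-transfection) at 22–24 °C. Cells were held at 0 mV and ramped from −100 to +100 mV over 500 ms every 2 s. Currents were activated by 50 μmol/L 2-APB; test compound was added at 50 μmol/L or at 0.01–100 μmol/L. Outward current at +80 mV was fitted to a Hill equation for IC50; n = 5–8.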

Row | SMILES | effect of mutation on compound-induced inhibition of mTRPV3 currents (mTRPV3 T665A) | inhibition of carvacrol-mediated H426A mutant currents (mTRPV3 H426A) | inhibition of hTRPV3 channel current activated by 2-APB (hTRPV3) | Hill coefficient (hTRPV3) | better potency of IAB versus IAA (hTRPV3; from hTRPV3 IC50 values)
1 | O=C(/C=C/c1ccc(O)c(O)c1)O[C@@H]1C[C@](O)(C(=O)O)C[C@@H](OC(=O)/C=C/c2ccc(O)c(O)c2)[C@H]1O [IAA, isochlorogenic acid A] | no obvious effect | markedly inhibited | about 80.8 ± 2.1% | 0.50 | 
2 | O=C(/C=C/c1ccc(O)c(O)c1)O[C@@H]1[C@H](O)C[C@@](O)(C(=O)O)C[C@H]1OC(=O)/C=C/c1ccc(O)c(O)c1 [IAB, isochlorogenic acid B] | no obvious effect | markedly inhibited | ~86.4 ± 3.3% | 0.53 | 3 fold
